A selection: hits, their analogues and other compounds. The true share with any hit is near 1.6%.
SUMO1 PPI mod: SUMO1-SIM interaction modulation; P63165; SUMO1 binding to a labelled peptide, TR-FRET, 1 h; inhibition, % at 20 µM; 360,000 tested, 0.33% active; AID 602429; in the data active = inhibition above about 37%
Scp-1 inhibitor: inhibitors of human Scp-1 phosphatase | 340,000 tested, 0.88% active | AID 493091 | Q9GZU7 | inhibition, % at 20 µM | Recombinant Scp1, phosphopeptide, malachite green phosphate absorbance;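 active = inhibition above about 50% at 20 µM, limit read from the data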;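 note: plate controls were DMSO wells with enzyme for no effect and wells lacking enzyme for full effect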
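Test system: SCP-1 catalytic domain; Buffer or medium: Acidic Tris acetate buffer with magnesium and detergent; Also added: Phosphorylated 17-residue peptide substrate; Compound: single 20 µM dose, 1% DMSO; Schedule: enzyme reaction 45 min at room temperature, colour 5 min, stabilisation 30 min; Signal: Phosphate-binding colour reagent, absorbance read at 630 nm.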
LMPTP block: blocks human LMPTP phosphatase; P24666; recombinant LMPTP-A, OMFP fluorogenic substrate, fluorescence intensity; inhibition, % at 20 µM; 360,000 tested, 0.22% active; AID 651560;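 active = compounds that cut the enzyme signal by at least half of the control window in the single-dose screen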;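 note: plate controls were DMSO wells with enzyme plus substrate for no effect and substrate without enzyme for full effect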
Target sequence (P24666 whole entry, looked up): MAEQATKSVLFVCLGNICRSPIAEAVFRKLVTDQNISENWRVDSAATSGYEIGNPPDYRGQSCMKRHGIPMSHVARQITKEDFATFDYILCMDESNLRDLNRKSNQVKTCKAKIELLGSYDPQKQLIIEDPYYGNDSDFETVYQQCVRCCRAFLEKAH
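Assay system: LMPTP-A enzyme. Input: 0.625 nM LMPTP-A final. Probe or stimulus: 400 µM OMFP. Compound dosing: single 20 µM dose. Schedule: 50 min dark incubation at room temperature. Detection: fluorescence intensity of OMFP turnover product. Read-out: percent inhibition versus substrate-only and uninhibited controls. Benchmarks: no-enzyme low control, uninhibited high control.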
CFTR F508del cor: CFTR F508del correction in bronchial cells | activity (quench increase), % at 7.58 µM | 350,000 tested, 0.36% active | CFBE cells, YFP halide quenching; stimulated with forskolin plus potentiator P3; % fluorescence drop versus neutral controls;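 active = mean added fluorescence quench of at least 8% versus neutral control, with both replicates also reaching 8%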;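 note: cells transiently co-express mutant CFTR-F508del with the halide-sensitive YFP; corrector assay measuring rescue of mutant channel to the surface after 24 h compound exposure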
DNMT1 block: inhibitors of human DNMT1 | DNMT1 molecular beacon, Hinp1I cleavage, fluorescence | P26358 | AID 588458 | inhibition (reported as % activation of signal), % at 10 µM | 360,000 tested, 0.83% active; in the data active = inhibition above about 50%
STEP inh: blocks human striatal-enriched tyrosine phosphatase; inhibition, % at 20 µM; recombinant STEP, OMFP fluorogenic substrate, fluorescence; P54829; 360,000 tested, 0.25% active;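 active = inhibition at 20 µM, scaled per plate between control wells, above about 37%, limit read from the data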;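 note: 0% = DMSO with enzyme and substrate and 100% = substrate only without enzyme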
Target sequence (P54829 whole entry, looked up): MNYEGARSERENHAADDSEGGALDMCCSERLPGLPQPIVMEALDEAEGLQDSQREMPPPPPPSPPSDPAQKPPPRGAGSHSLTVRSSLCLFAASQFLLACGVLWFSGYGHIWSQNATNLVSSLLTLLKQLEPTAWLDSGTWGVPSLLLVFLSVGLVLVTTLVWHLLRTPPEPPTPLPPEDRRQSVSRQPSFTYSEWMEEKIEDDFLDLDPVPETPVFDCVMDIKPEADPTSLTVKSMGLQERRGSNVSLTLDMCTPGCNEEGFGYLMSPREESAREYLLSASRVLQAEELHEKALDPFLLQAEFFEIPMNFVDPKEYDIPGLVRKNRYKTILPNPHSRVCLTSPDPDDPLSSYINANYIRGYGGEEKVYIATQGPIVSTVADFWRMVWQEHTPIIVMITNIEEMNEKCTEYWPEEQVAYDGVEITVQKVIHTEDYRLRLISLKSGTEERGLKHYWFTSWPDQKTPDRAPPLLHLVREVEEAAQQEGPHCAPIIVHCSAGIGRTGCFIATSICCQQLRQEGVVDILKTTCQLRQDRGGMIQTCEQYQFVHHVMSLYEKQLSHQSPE
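material = STEP tyrosine phosphatase | reagent = fluorogenic phosphatase substrate OMFP at 25 µM final | doses = single compound dose of 20 µM, 1% DMSO final | schedule = 20 min reaction, room temperature, in the dark | measured by = fluorescence, 480/540 nm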
Scp-1 conf: Scp-1 (human) inhibition, single-dose confirmed. shares compounds with Scp-1 inhibitor. recombinant SCP-1 catalytic domain, phosphate release, malachite green absorbance. inhibition, % at 20 µM. 2,500 tested, 61% active. AID 540281;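 note: plate controls were DMSO with enzyme for no effect and buffer wells lacking enzyme for full effect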
Scp-1 MG ctr: counter-screen for Scp-1 inhibitors: colorimetric interference; shares compounds with Scp-1 inhibitor; Colorimetric interference counterscreen, malachite green absorbance 630 nm; apparent inhibition (interference), % at 20 µM; 2,500 tested, under 10 active; AID 540313;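 note: compounds added after enzyme reaction finished so only phosphate colour detection is probed; plate controls were DMSO wells with completed Scp-1 reaction for no effect and substrate wells lacking enzyme for full effect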
Scp-1 Tm shift: binds human Scp-1, shifting its melting temperature; shares compounds with Scp-1 inhibitor; Recombinant SCP1, Sypro Orange thermal shift Tm; thermal shift relative to vanadate control, % at 40 µM; 1,500 tested, 25% active; AID 540329;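 active = substances whose mean melting-temperature shift, as a percentage of the reference inhibitor's shift, reaches about 5.3%, limit read from the data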;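 note: 0% = Tm of DMSO wells and 100% = Tm with sodium orthovanadate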
Beacon interf DR: shows spectral interference in the DNMT1 beacon assay; shares compounds with DNMT1 block; molecular beacon fluorescence, spectral interference counter-screen; IC50, µM; 200 tested, under 10 active; call rule not given here
DNMT1 inh conf: confirmation of human DNMT1 inhibitors | inhibition, % at 10 µM | shares compounds with DNMT1 block | AID 602385 | 2,300 tested, 8% active | DNMT1 molecular beacon HinP1I cleavage, fluorescence;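 active = average inhibition of at least 30% in the single-concentration confirmation test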
DNMT1 interf: counter-screen for DNMT1 inhibitors: spectral interference | shares compounds with DNMT1 block | DNMT1 molecular beacon spectral interference counterscreen, fluorescence 485/520 | activation (fluorescence interference), % at 10 µM | 2,300 tested, 1% active;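 active = activation of at least 30% at 10 µM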;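 note: DNMT1 catalytic domain with a HinP1I cleavage step and a FAM/dabcyl DNA beacon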
The depositor's hits bear a star; · = no result shown.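 Rule for the calls, unless noted: active = inhibition of at least 30% at 20 µM; inactive = the rest.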

SMILES | SUMO1 PPI mod | Scp-1 inhibitor | LMPTP block | CFTR F508del cor | DNMT1 block | STEP inh | Scp-1 conf | Scp-1 MG ctr | Scp-1 Tm shift | DNMT1 inh conf | DNMT1 interf | others
NC(=S)n1[nH]c(-c2ccc([N+](=O)[O-])cc2)c(N=Nc2ccccc2[N+](=O)[O-])c1=O | 5 | 63* | 10 | -1 | 85* | 7 | 38* | -19 | 10* | -2 | -8
CCCc1nc2sc3ccccc3c(=O)c2c(=O)n1Cc1ccco1 | 9 | 68* | 22 | · | 76* | 11 | 54* | -4 | -10 | 1 | -1
CCOC(=O)c1c(C)nc2sc3c(=O)[nH]cnc3c2c1-c1ccc(OC)cc1 | 3 | -12 | -1 | · | 2 | 0 | · | · | · | · | ·
O=C(Nc1cccc(F)c1)N1C[C@@H]2[C@H](c3ccccc31)[C@H](CO)N2C(=O)Cc1ccccn1 | · | · | · | -3 | · | · | · | · | · | · | ·
c1cnc2ccc3ncccc3c2c1 | 0 | 2 | 3 | 1 | 4 | -7 | · | · | · | · | ·
CCCCn1c(SCC(=O)NC(=O)NCc2ccco2)nc2cc(S(N)(=O)=O)ccc21 | 5 | 64* | 9 | · | 89* | 2 | 58* | -12 | -3 | 5 | 1
O=C(Nc1ccc(N2CCN(c3ncccc3C(F)(F)F)CC2)nc1)c1cccs1 | 10 | -5 | 2 | -3 | -7 | 0 | · | · | · | · | ·
CO[C@@H]1CN(C)C(=O)c2ccc(NC(=O)C3CCC3)cc2OC[C@@H](C)N(C(=O)NC(C)C)C[C@@H]1C | · | · | · | 0 | · | · | · | · | · | · | ·
C[C@@H]1CN([C@@H](C)CO)C(=O)Cc2cc(NC(=O)Nc3cccc4ccccc34)ccc2O[C@H]1CN(C)C | · | · | · | 2 | · | · | · | · | · | · | ·
C[C@H]1CN([C@@H](C)CO)C(=O)Cc2cc(NC(=O)Cc3ccccc3)ccc2O[C@@H]1CN(C)Cc1ccc(C(=O)O)cc1 | · | · | · | -2 | · | · | · | · | · | · | ·
O=C(N/N=C\C=C\c1ccco1)c1cc(-c2ccc3ccccc3c2)n[nH]1 | 16 | 70* | 15 | -3 | 68* | 4 | 42* | -14 | 13* | 5 | 30
C[C@@H]1CN([C@H](C)CO)C(=O)c2cc(NS(C)(=O)=O)ccc2O[C@@H]1CN(C)Cc1ccc(C(F)(F)F)cc1 | · | · | · | 4 | · | · | · | · | · | · | ·
CC(=O)Nc1ccc2c(c1)C(=O)N(C)[C@@H]1CC[C@@H](CC(=O)NCc3ccc(Cl)cc3)O[C@@H]1CO2 | · | · | · | 2 | · | · | · | · | · | · | ·
Cn1c(SCC(=O)NC(=O)NCc2ccco2)nnc1-c1ccccc1 | 9 | 92* | 46 | · | 86* | 7 | 62* | -17 | -13 | 1 | 2
COCC(=O)Nc1ccc2c(c1)[C@@H]1C[C@@H](CC(=O)NCC3CC3)O[C@H](CO)[C@@H]1O2 | · | · | · | 5 | · | · | · | · | · | · | ·
C[C@@H]1CCCCO[C@@H](CN(C)CC2CC2)[C@H](C)CN([C@@H](C)CO)C(=O)c2cc(NC(=O)Nc3ccc(F)cc3)ccc2O1 | · | · | · | 0 | · | · | · | · | · | · | ·
O=C1CC(=O)NC(SCC(=O)Nc2ccccc2[N+](=O)[O-])=N1 | 12 | 77* | 7 | 0 | 64* | 21 | 67* | -12 | 13* | 33* | 3 | Beacon interf DR=>99
O=C(NCc1cc(C(F)(F)F)ccc1Cl)c1cccc2c1C(=O)c1ccc(N3CCCCC3)cc1S2(=O)=O | -24 | 8 | 1 | 0 | 32 | -6 | · | · | · | · | ·
O=C1C2C(C(=O)N1/N=C/c1cc([N+](=O)[O-])c(O)cc1O)C1C=CC2C12CC2 (stereo not drawn) | 12 | 64* | 17 | 3 | 83* | 12 | 64* | -3 | 5.9* | 7 | -1
COc1cc(NC(=O)COC(=O)c2ccc(S(=O)(=O)N3CC(C)CC(C)C3)cc2)c(C)cc1[N+](=O)[O-] (stereo not drawn) | 10 | 67* | 1 | · | 56* | 2 | 35* | -10 | 1 | 0 | -1
CNC(=O)c1cc2c(s1)-c1ccccc1CC2 | -13 | -7 | 0 | 2 | 0 | 0 | · | · | · | · | ·
O=C(O)c1cc(-c2ccco2)nc2cc3ccccc3cc12 | 38* | 91* | 1 | -1 | 76* | 31 | 34* | -15 | 4 | 2 | 5
CCN(CC)c1ccc(NC(=O)CCS(=O)(=O)c2ccc(Br)cc2)c(C)c1 | 27 | 82* | -1 | -2 | 97* | 4 | 49* | -16 | -14 | 42* | 4 | Beacon interf DR=>99
C=CCCCCCCCCC(=O)N1CCN(c2cc3c(cc2F)c(=O)c(C(=O)O)cn3CC)CC1 | 2 | -19 | 17 | -3 | 2 | 4 | · | · | · | · | ·
CCOc1ccc(N=C2NC(=O)S/C2=C\c2ccc(OC)cc2)cc1 | -4 | 61* | 44 | · | 64* | 16 | 78* | -3 | 3 | 3 | 4
SMILES | SUMO1 PPI mod | Scp-1 inhibitor | LMPTP block | CFTR F508del cor | DNMT1 block | STEP inh | Scp-1 conf | Scp-1 MG ctr | Scp-1 Tm shift | DNMT1 inh conf | DNMT1 interf | others
COC(=O)C1=C(C(=O)OC)C2(OC1c1ccccc1C)C(=O)c1ccccc1C2=O (stereo not drawn) | -5 | 56* | 2 | · | -2 | 2 | -10 | -7 | · | · | ·
CC1CCC2(CC1)NC(=O)N(CC(=O)Nc1sc3c(c1C(N)=O)CCC3)C2=O (stereo not drawn) | 18 | 86* | 6 | -1 | 70* | 21 | 65* | -11 | 12* | 5 | -1
N#CC(C#N)=Cc1cccn1-c1ccc(C(=O)O)cc1 | -6 | 70* | 7 | 2 | 101* | 24 | 61* | -13 | 1 | 21 | -1
Cc1cc2c([nH]c3ccccc32)c(C)n1 | 0 | -2 | 3 | 1 | -2 | 3 | · | · | · | · | ·
COc1cc(C(=O)OC(C)C(=O)NC2CCCCC2C)c([N+](=O)[O-])cc1OC (stereo not drawn) | -14 | 8 | 0 | 1 | 2 | -2 | · | · | · | · | ·
C[C@H]1CN([C@@H](C)CO)C(=O)Cc2cc(NC(=O)C3CC3)ccc2O[C@H]1CN(C)C(=O)Nc1ccc2c(c1)OCO2 | · | · | · | 2 | · | · | · | · | · | · | ·
CCCNC(=O)C[C@@H]1CC[C@H]2[C@H](COc3ccc(NC(=O)NCCC)cc3C(=O)N2C)O1 | · | · | · | 3 | · | · | · | · | · | · | ·
O=C(COC(=O)c1cncc(Br)c1)NCc1ccco1 | 63* | 88* | 9 | · | 102* | 14 | 54* | -20 | -10 | 5 | 3
COc1ccc(/C=N/NC(=O)c2ccccc2O)cc1Cn1cc([N+](=O)[O-])cn1 | -13 | -7 | 2 | 1 | 1 | -3 | · | · | · | · | ·
